Test [1] concerns the target T1, Phospholipase A and acyltransferase 2 (Homo sapiens) (UniProt Q9NWW9).
T1 sequence (whole entry): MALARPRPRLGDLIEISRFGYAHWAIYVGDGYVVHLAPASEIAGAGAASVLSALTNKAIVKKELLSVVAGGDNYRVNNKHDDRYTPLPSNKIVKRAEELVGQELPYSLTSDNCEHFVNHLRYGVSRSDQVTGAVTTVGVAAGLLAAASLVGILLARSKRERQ
Kind of test: Inhibition of full-length C-terminal FLAG-tagged human PLAAT2 expressed in HEK293T cell lysate at 10 uM preincubated for 30 mins followed by MB064 addition and measured after 20 mins by SDS-PAGE based ABPP analysis. The test is classed as cell-free. The following applies: HEK-293T. In short, it runs like this:
(§1)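 Cytosol from HEK293T cells transiently transfected (PEI) with C-terminal FLAG-tagged human PLAAT, harvested 48–72 h. Inhibitor 10 μM, 30 min rt, then MB064 probe 20 min rt. Protein/MB064: PLAAT2 0.25 μg/μL, 250 nM; PLAAT3 0.5 μg/μL, 250 nM; PLAAT4 1 μg/μL, 500 nM; PLAAT5 1 μg/μL, 500 nM. Read-out: in-gel fluorescence after SDS-PAGE, normalized to Coomassie. Triplicate.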

The target of test [2] is T2, Phospholipase A and acyltransferase 3 (Homo sapiens, UniProt P53816).
T2 sequence (P53816 whole entry): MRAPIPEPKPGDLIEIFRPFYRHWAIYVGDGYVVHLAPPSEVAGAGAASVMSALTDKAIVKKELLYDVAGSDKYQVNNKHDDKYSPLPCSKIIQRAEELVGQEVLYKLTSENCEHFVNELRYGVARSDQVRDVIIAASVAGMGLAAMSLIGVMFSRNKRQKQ
Kind of test: Inhibition of full-length C-terminal FLAG-tagged human PLAAT3 expressed in HEK293T cell lysate preincubated for 30 mins followed by MB064 addition and measured after 20 mins by SDS-PAGE based ABPP analysis. The test is classed as cell-free, HEK-293T. In short, it runs like this: (§2)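 Dose–response competitive ABPP on cytosol only, from HEK293T overexpressing FLAG-tagged PLAAT. Inhibitor 30 min rt, then MB064 20 min rt. PLAAT2 0.25 μg/μL with 250 nM probe; PLAAT3 0.5 μg/μL with 250 nM; PLAAT4 and PLAAT5 1 μg/μL with 500 nM. Fluorescence normalized to Coomassie. IC50 from curves, reported as pIC50 ± SEM, n = 3.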

In test [3] the target is Phospholipase A and acyltransferase 3 (Homo sapiens) (UniProt P53816). Kind of test: Inhibition of full-length C-terminal FLAG-tagged human PLAAT3 expressed in HEK293T cell lysate at 10 uM preincubated for 30 mins followed by MB064 addition and measured after 20 mins by SDS-PAGE based ABPP analysis. The test is classed as cell-free. Conditions: HEK-293T. In short, it runs like this: as §1

For test [4], the target named is T3, Phospholipase A and acyltransferase 4 (Homo sapiens, UniProt Q9UL19).
T3 sequence (Q9UL19 whole entry): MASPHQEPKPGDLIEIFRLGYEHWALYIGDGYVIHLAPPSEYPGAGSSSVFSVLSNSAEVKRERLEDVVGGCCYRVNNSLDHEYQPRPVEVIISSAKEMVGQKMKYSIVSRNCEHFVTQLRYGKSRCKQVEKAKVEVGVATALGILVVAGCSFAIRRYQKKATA
Kind of test: Inhibition of full-length C-terminal FLAG-tagged human PLAAT4 expressed in HEK293T cell lysate preincubated for 30 mins followed by MB064 addition and measured after 20 mins by SDS-PAGE based ABPP analysis. In kind it is cell-free, HEK-293T. The procedure, abridged: as §2

The target of test [5] is T4, Phospholipase A and acyltransferase 2 (Homo sapiens, UniProt Q9NWW9).
T4 sequence (Q9NWW9 whole entry): T1 sequence (whole entry)
Kind of test: Inhibition of full-length C-terminal FLAG-tagged human PLAAT2 expressed in HEK293T cell lysate preincubated for 30 mins followed by MB064 addition and measured after 20 mins by SDS-PAGE based ABPP analysis. The test is classed as cell-free, HEK-293T. In short, it runs like this: as §2

Test [6] concerns the target Phospholipase A and acyltransferase 4 (Homo sapiens) (UniProt Q9UL19). The test can be described thus: Inhibition of full-length C-terminal FLAG-tagged human PLAAT4 expressed in HEK293T cell lysate at 10 uM preincubated for 30 mins followed by MB064 addition and measured after 20 mins by SDS-PAGE based ABPP analysis. The following applies: HEK-293T. The test is classed as cell-free. The procedure, abridged: as §1

The target of test [7] is T5, Phospholipase A and acyltransferase 5 (Homo sapiens) (UniProt Q96KN8).
T5 sequence (whole entry): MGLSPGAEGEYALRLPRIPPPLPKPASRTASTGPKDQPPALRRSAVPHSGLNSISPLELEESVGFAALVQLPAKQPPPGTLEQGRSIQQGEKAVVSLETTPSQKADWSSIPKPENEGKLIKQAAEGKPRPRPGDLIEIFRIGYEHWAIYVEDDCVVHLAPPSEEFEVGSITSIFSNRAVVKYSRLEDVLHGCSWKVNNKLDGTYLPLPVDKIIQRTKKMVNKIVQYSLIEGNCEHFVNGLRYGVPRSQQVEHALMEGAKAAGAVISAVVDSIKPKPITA
Kind of test: Inhibition of full-length C-terminal FLAG-tagged human PLAAT5 expressed in HEK293T cell lysate at 10 uM preincubated for 30 mins followed by MB064 addition and measured after 20 mins by SDS-PAGE based ABPP analysis. In kind it is cell-free. The following applies: HEK-293T. In short, it runs like this: as §1

In test [8] the target is T6, Phospholipase A and acyltransferase 5 (Homo sapiens, UniProt Q96KN8).
T6 sequence (Q96KN8 whole entry): T5 sequence (whole entry)
Kind of test: Inhibition of full-length C-terminal FLAG-tagged human PLAAT5 expressed in HEK293T cell lysate preincubated for 30 mins followed by MB064 addition and measured after 20 mins by SDS-PAGE based ABPP analysis. The test is classed as cell-free, HEK-293T. The procedure, abridged: as §2

For test [9], the species on record is Homo sapiens. Kind of test: Selectivity index, difference between pIC50 for full-length C-terminal FLAG-tagged human PLAAT5 expressed in HEK293T cell lysate to pIC50 for full-length C-terminal FLAG-tagged human PLAAT2 expressed in HEK293T cell lysate. The procedure, abridged:
(§3)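 Cytosol of HEK293T cells transiently transfected (PEI) with C-terminal FLAG-tagged human PLAAT, harvested at 48 or 72 h. Dose-response: pretreated with inhibitor or DMSO for 30 min at rt, then labelled with MB064 for 20 min at rt. Protein and MB064: PLAAT2 0.25 μg/μL, 250 nM; PLAAT3 0.5 μg/μL, 250 nM; PLAAT4 1 μg/μL, 500 nM; PLAAT5 1 μg/μL, 500 nM. Read by SDS-PAGE in-gel fluorescence normalized to Coomassie. Triplicate pIC50s; index is the pIC50 difference.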

The species named for test [10] is Homo sapiens. Kind of test: Selectivity index, difference between pIC50 for full-length C-terminal FLAG-tagged human PLAAT5 expressed in HEK293T cell lysate to pIC50 for full-length C-terminal FLAG-tagged human PLAAT4 expressed in HEK293T cell lysate. The procedure, abridged:
as §3

For test [11], the species on record is Homo sapiens. Kind of test: Selectivity index, difference between pIC50 for full-length C-terminal FLAG-tagged human PLAAT5 expressed in HEK293T cell lysate to pIC50 for full-length C-terminal FLAG-tagged human PLAAT3 expressed in HEK293T cell lysate. In short, it runs like this: as §3

Molecules are shown by their SMILES. pIC50: −log10 of the molar value. Calls of active or inactive are those of the source. No cut-off for these calls is given here.

For orientation: pIC50 means the negative decadic logarithm of the IC50, by convention in mol/L. A higher pIC50 goes with a low IC50. With `O=C(NCCc1ccccc1)C(O)CCc1ccc(Cl)cc1` (configuration not stated), the inhibition result in test [1], in [3], in test [6] and in test [7] was “inactive” in each case. The negative-log IC50 (pIC50) in [2], in test [4], in test [5] and in [8] was less than 5.00 each time.
Consider `O=C(CCc1ccc(Oc2ccccc2)cc1)C(=O)NCCc1ccccc1`, for which the negative logarithm of the IC50 (pIC50) is 5.40 in test [2], 5.90 in [4], 5.40 in [5] and 6.90 in [8]. Also, the Selectivity Index in the test listed under Homo sapiens [9], in the test listed under Homo sapiens [10] and in the test listed under Homo sapiens [11] was 10 to 30 throughout.
For the compound `COc1ccc(/C=C/C(=O)C(=O)NCCc2ccccc2)cc1`, the pIC50 in test [2] was 5.30; in [4], 5.60; in test [5] it was 5.80; in test [8] it was 6.00.
In the same order, the values of `COc1ccc(CCNC(=O)C(=O)CCCc2ccccc2)cc1OC` are 6.00, 5.20, 5.30 and 6.50.
The matching figures for `O=C(CCCc1ccccc1)C(=O)NCCc1ccc(O)cc1`: 5.80, 5.60, 5.90 and 6.80.
For `O=C(CCc1ccc(Cl)cc1)C(=O)N1CCCC1`, the pIC50 in test [2], in test [4], in [5] and in test [8] was less than 5.00 each time.
In the case of `O=C(CCc1ccccc1)C(F)(F)C(=O)NCCc1ccccc1`, the pIC50 in test [2], in test [4], in [5] and in [8] was less than 5.00 in each case.
Regarding `O=C(CCc1ccccc1)CC(=O)NCc1ccccc1`, the pIC50 in [2], in test [4], in [5] and in [8] was less than 5.00 throughout.
Regarding `COc1ccc(CCC(=O)C(=O)NCCc2ccccc2)cc1`, the negative logarithm of the IC50 (pIC50) in [2] is 5.50; in test [4], 5.90; in test [5], 5.50; in test [8], 5.90.
On to `O=C(CCCc1ccccc1)C(=O)NCCc1ccc(Oc2ncccn2)cc1`, for which the pIC50 in test [2] is 5.70; in [4], 5.90; in test [5] it was 5.70; in test [8], 6.60.
Take `O=C(CCc1ccccc1Cl)C(=O)NCCc1ccccc1`: the pIC50 in test [2] was 5.70; in test [4] it was 5.60; in test [5], 5.90; in [8], 5.80.
In the same order, the values of `O=C(CCc1ccccc1)[C@H](F)C(=O)NCc1ccccc1` are less than 5.00, less than 5.00, less than 5.00 and less than 5.00.
`Cc1ccc(CCNC(=O)C(=O)CCCc2ccccc2)cc1`: the negative-log IC50 (pIC50) in test [2] was 6.90; in [4], 5.90; in test [5], 5.70; in test [8] it was 7.40.
In the same order, the values of `O=C(CCCc1ccccc1)C(=O)NCCc1ccccc1Cl` are 5.90, 5.60, 5.20 and 6.10.
The matching figures for `O=C(CCCCc1ccccc1)C(=O)NCCc1ccccc1`: 6.00, 5.80, 5.50 and 6.80.

The values above are taken from ChEMBL document CHEMBL4622983, “Structure-Activity Relationship Studies of α-Ketoamides as Inhibitors of the Phospholipase A and Acyltransferase Enzyme Family” (J Med Chem, 2020).
